ChEMBL document CHEMBL1153208, “Identification of a new class of small molecule C5a receptor antagonists” (Bioorg Med Chem Lett, 2010)

Assays:
[1] = biological target: T1, C5a anaphylatoxin chemotactic receptor 1 (Homo sapiens, UniProt P21730); assay: Antagonist activity at human C5a receptor expressed in CHO cells co-expressed with Galpha16 assessed as inhibition of anaphylatoxin C5a-induced intracellular calcium accumulation after 10 mins by FLIPR assay; format: functional, cell-based
T1 sequence (P21730 whole entry): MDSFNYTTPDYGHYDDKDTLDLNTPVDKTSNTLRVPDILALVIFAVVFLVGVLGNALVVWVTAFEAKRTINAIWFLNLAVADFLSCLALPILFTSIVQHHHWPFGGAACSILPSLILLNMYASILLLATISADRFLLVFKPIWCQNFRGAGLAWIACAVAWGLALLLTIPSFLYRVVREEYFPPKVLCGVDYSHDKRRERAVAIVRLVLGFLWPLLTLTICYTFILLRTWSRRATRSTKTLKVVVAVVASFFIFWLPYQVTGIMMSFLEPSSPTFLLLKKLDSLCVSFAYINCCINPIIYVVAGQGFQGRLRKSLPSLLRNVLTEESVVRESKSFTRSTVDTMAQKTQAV

[2] = biological target: T1, C5a anaphylatoxin chemotactic receptor 1; assay: Displacement of [125I]human anaphylatoxin C5a from human C5a receptor expressed in CHO cells co-expressed with Galpha16 after 1 hr; format: cell-based
Summary of the method: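 Intact CHO-Gα16-C5aR cells plated at 50,000/well in growth medium with 10% FBS the day before. Medium replaced by HBSS + 20 mM HEPES + 0.1% BSA. Compound added for 10 min at rt, then 0.6 nM 125I-hC5a for 1 h at rt. Cells washed eight times with PBS + 1 mM CaCl2 + 0.1% BSA on a harvester.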

[3] = biological target: T1, C5a anaphylatoxin chemotactic receptor 1; assay: Agonist activity at human C5a receptor expressed in CHO cells co-expressed with Galpha16 assessed as effect on anaphylatoxin C5a-induced intracellular calcium accumulation after 10 mins by FLIPR assay; format: functional, cell-based
[4] = biological target: T1, C5a anaphylatoxin chemotactic receptor 1; assay: Antagonist activity at C5a receptor in human PMNC assessed as inhibition of anaphylatoxin C5a-induced intracellular calcium accumulation after 10 mins by FLIPR assay; format: functional, cell-based
Summary of the method: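 Human neutrophils purified from whole blood on a Ficoll gradient, resuspended in Ca3 dye and plated at 50,000 cells/well in HBSS + 20 mM HEPES + 0.1% BSA. After 1 h at 37 °C, 5% CO2, compound added for 10 min, then 10 nM hC5a. Calcium response recorded on FLIPR.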

[5] = Inhibition of anaphylatoxin C5a-induced chemotaxis in human PMNC; format: functional
Blood = assay: Inhibition of anaphylatoxin C5a-induced PMNC shape changes in human whole blood treated 10 mins before anaphylatoxin C5a-induced challenge measured after 40 mins by FACS analysis; format: functional, tissue-based
Summary of the method: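 Whole-blood assay. After stimulation, cells fixed with ice-cold 1% paraformaldehyde, then red cells lysed in ice-cold hypotonic buffer for 40 min on ice. Neutrophils gated by forward and side scatter on a flow cytometer. Shape change read as the rise in autofluorescence on the FL2-H channel.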

[6] = biological target: T2, C-X-C chemokine receptor type 3 (Homo sapiens, UniProt P49682); assay: Inhibition of CXCR3 in human T cells; format: cell-based, T-cell
T2 sequence (P49682 whole entry): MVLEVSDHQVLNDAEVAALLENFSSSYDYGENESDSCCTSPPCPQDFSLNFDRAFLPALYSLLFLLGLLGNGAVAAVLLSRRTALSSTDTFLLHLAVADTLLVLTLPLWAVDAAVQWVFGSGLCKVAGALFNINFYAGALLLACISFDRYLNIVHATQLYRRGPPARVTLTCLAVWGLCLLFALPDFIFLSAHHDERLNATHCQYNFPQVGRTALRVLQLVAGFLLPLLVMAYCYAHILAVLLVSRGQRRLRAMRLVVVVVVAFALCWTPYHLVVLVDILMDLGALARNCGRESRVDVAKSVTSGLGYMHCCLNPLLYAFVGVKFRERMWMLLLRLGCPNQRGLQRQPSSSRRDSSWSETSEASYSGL

[7] = biological target: C-X-C chemokine receptor type 4 (Homo sapiens, UniProt P61073); assay: Inhibition of CXCR4 in human T cells; format: cell-based, T-cell
Sequence of C-X-C chemokine receptor type 4 (P61073 whole entry): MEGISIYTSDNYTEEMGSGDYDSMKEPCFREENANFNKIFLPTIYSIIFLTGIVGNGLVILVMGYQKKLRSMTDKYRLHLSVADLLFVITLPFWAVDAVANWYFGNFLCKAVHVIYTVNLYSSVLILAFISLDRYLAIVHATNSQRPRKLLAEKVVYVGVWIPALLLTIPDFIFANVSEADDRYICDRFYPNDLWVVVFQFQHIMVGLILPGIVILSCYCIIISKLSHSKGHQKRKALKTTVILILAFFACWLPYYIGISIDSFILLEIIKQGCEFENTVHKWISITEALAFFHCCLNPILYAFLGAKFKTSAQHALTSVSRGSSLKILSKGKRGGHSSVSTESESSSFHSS

P2Y purinoceptor 2 = P2Y purinoceptor 2 (Homo sapiens, UniProt P41231); assay: Inhibition of human P2Y2 receptor expressed in CHO cells; format: cell-based
Sequence of P2Y purinoceptor 2 (P41231 whole entry): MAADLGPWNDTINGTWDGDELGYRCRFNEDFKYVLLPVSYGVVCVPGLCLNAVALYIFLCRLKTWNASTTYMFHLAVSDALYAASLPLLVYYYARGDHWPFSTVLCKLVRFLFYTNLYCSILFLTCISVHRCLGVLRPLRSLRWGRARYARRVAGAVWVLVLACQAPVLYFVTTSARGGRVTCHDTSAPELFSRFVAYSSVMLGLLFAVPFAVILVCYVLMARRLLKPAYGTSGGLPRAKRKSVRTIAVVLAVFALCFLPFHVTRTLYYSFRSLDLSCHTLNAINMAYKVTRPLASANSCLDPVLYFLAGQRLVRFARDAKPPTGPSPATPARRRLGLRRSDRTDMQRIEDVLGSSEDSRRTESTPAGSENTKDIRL

Row | SMILES | IC50 [1] [µM] | IC50 [2] [µM] | EC50 [3] [µM] | IC50 [4] [µM] | IC50 [5] [µM] | IC50 (Blood) [µM] | IC50 [6] [µM] | IC50 [7] [µM] | IC50 (P2Y purinoceptor 2) [µM]
1 | CN(c1ccccc1N(C)S(=O)(=O)c1ccccc1)S(=O)(=O)c1ccccc1 | > 60 | > 60 | > 60 | – | – | – | – | – | –
2 | Cc1ccc(S(=O)(=O)N(C)c2ccc(Cl)cc2C(=O)c2ccccc2)cc1 | > 60 | 8.7 | > 60 | – | – | – | – | – | –
3 | Cc1ccc(S(=O)(=O)N(C)c2ccccc2N(C)S(=O)(=O)c2ccc(C)cc2)cc1 | 0.2 | 0.2 | > 60 | 0.0067 | 5.7 | 27 | > 60 | > 60 | > 60
4 | Cc1ccc(S(=O)(=O)N(C)c2ccc(Br)cc2C(=O)c2ccccc2)cc1 | > 60 | 14.6 | > 60 | – | – | – | – | – | –
5 | Cc1ccc(S(=O)(=O)N2CCN(S(=O)(=O)c3ccc(C)cc3)CC2)cc1 | > 60 | – | – | > 60 | – | – | – | – | –
6 | Cc1ccc(S(=O)(=O)N2Cc3ccccc3CN(S(=O)(=O)c3ccc(C)cc3)c3ccccc32)cc1 | > 60 | > 60 | > 60 | – | – | – | – | – | –
7 | Cc1ccc(S(=O)(=O)N(C)c2ccccc2C(=O)N2CCc3ccccc32)cc1 | 38.3 | 44.5 | > 60 | – | – | – | – | – | –
8 | C=CCN(c1ccccc1N(CC=C)S(=O)(=O)c1ccc(C)cc1)S(=O)(=O)c1ccc(C)cc1 | 0.3 | 0.3 | > 60 | 0.059 | 2.5 | – | > 60 | > 60 | > 60
9 | Cc1ccc(S(=O)(=O)N(C)c2ccccc2C(=O)c2ccsc2)cc1 | 0.6 | 1.7 | > 60 | 0.4 | > 60 | > 60 | > 60 | > 60 | > 60
10 | Cc1ccc(S(=O)(=O)N2CCN(S(=O)(=O)c3ccc(C)cc3)c3ccccc32)cc1 | > 60 | > 60 | > 60 | – | – | – | – | – | –
11 | Cc1ccc(S(=O)(=O)N(CCCN(c2ccccc2)S(=O)(=O)c2ccc(C)cc2)c2ccccc2)cc1 | > 60 | – | – | > 60 | – | – | – | – | –
12 | CC(=O)c1ccccc1N(C)S(=O)(=O)c1ccc(C)cc1 | > 60 | > 60 | > 60 | – | – | – | – | – | –
